Results of several laboratories.
Each line is one published result; the experiments were not run side by side.
Target: Serine/threonine-protein kinase TNNI3K (TNNI3K, Homo sapiens, UniProt Q59H18)
One construct used (Q59H18 1-835): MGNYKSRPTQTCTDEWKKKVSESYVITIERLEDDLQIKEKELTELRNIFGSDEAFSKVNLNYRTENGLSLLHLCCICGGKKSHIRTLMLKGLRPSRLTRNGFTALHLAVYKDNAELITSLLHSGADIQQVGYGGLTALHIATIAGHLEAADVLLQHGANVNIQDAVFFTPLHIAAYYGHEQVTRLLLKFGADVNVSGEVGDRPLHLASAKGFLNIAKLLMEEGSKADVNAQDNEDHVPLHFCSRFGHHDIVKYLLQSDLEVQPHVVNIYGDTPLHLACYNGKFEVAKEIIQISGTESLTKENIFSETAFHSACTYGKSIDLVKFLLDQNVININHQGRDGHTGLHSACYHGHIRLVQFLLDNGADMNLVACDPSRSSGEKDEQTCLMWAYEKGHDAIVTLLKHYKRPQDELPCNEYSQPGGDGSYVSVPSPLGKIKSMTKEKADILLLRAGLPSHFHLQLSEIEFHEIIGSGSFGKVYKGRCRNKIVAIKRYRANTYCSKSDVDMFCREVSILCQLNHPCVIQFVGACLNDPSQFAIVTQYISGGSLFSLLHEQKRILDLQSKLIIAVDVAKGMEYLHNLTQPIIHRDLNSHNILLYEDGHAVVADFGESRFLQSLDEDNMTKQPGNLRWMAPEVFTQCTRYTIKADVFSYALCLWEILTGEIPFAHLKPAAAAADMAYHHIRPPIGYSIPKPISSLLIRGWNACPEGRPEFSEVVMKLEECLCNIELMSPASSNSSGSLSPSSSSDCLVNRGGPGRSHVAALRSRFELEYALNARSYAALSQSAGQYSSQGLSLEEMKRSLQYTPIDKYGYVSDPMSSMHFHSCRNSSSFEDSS

COc1cnc(Nc2cccc(S(N)(=O)=O)c2)nc1N1CCN(c2ccccc2)CC1 — remaining binding (binding, competition with immobilised ligand; 1 µM): 96%
O=C(c1ccc(Nc2ncc(Cl)c(-c3cc4ccccc4s3)n2)cc1)N1CCC(N2CCCC2)CC1 — remaining binding (binding, competition with immobilised ligand; 1 µM): 50%
C[C@@H]1CCN(c2nccc(-c3cnn4ncccc34)n2)C1 — remaining binding (binding; 1 µM): 100%
Cc1noc([C@H]2C[C@@H](c3ccc(C(F)(F)F)cc3)CN(C(=O)N3CCS(=O)(=O)C3)C2)n1 — remaining binding (cell-free assay, competition with immobilised ligand; 1 µM): 100%
O=C(NCCCN1CCOCC1)c1ccc(Nc2ncc(Cl)c(-c3ccc(Cl)s3)n2)cc1 — remaining binding (binding, competition with immobilised ligand; 1 µM): 78%
COc1ccc2cc(OCC3(C(=O)O)CN(C(=O)c4ccc(F)cc4)C3)ccc2c1 — remaining binding (cell-free assay, competition with immobilised ligand; 1 µM): 100%
CN(C)c1nccc(-c2cnn3ncccc23)n1 — remaining binding (binding; 1 µM): 100%
COc1cnc(Nc2cccc(S(N)(=O)=O)c2)nc1N1CCN(c2ccccc2)C(=O)C1 — remaining binding (binding, competition with immobilised ligand; 1 µM): 86%
C[C@@H](c1ccc(-n2cnc3c(N)ncnc32)cc1)N1CCc2nn(C)c(Cc3ccccc3)c2C1=O — remaining binding (binding, competition with immobilised ligand; 0.1 µM): 88%
Cc1nc(N2CC[C@@H](O)C2)ncc1-c1cc(C(F)(F)F)cc2[nH]ncc12 — remaining binding (cell-free assay, competition with immobilised ligand; 1 µM): 87%
FC(F)(F)Oc1cccc(-c2cnc3ccc(-c4ccncc4)nn23)c1 — remaining binding (binding, competition with immobilised ligand; 5 µM): 91%
O=C(Nc1c[nH]nc1C(=O)NC1CCNCC1)c1cc(F)cc(F)c1 — remaining binding (binding, competition with immobilised ligand; 1 µM): 95%
Cc1c[nH]c2nccc(Oc3c(F)cc(Nc4cc(Cl)nc(N)n4)cc3F)c12 — remaining binding (cell-free assay, competition with immobilised ligand; 0.1 µM): 98%
CN(C)c1ncc(F)c(-c2cnn3ncccc23)n1 — remaining binding (binding; 1 µM): 100%
c1cncc(-c2cccc(Nc3nccc(NC4CCCCC4)n3)c2)c1 — remaining binding (binding, competition with immobilised ligand; 10 µM): 95%
O=C(NCCCN1CCOCC1)c1ccc(Nc2nccc(-c3cc4ccccc4s3)n2)cc1 — remaining binding (binding, competition with immobilised ligand; 1 µM): 70%
Cc1nc(C2CCN(C(=O)c3ccc(OC(F)(F)F)cc3N)CC2)c2ncc(N3CCN(C)CC3)cc2n1 — remaining binding (cell-free assay, competition with immobilised ligand; 1 µM): 100%
CN(c1nccc(-c2cnn3ncccc23)n1)C1CC1 — remaining binding (binding; 1 µM): 84%
CCCCN(CCCC)C(=O)CN1C[C@H](c2cc(OC)c3c(c2)OCO3)[C@@H](C(=O)O)[C@@H]1CC(C)(C)CCC — remaining binding (cell-free assay, competition with immobilised ligand; 1 µM): 100%
N[C@@H]1CCN(c2nccc(-c3cnn4ncccc34)n2)C1 — remaining binding (binding; 1 µM): 94%
Cn1nc(C(F)(F)F)cc1-c1cnc(N2CCc3cc(S(=O)(=O)Nc4c(F)cc(Cl)cc4F)cc(N4CCCC4=O)c32)nc1 — remaining binding (cell-free assay, competition with immobilised ligand; 1 µM): 65%
CN(CCCC(F)(F)F)c1nccc(-c2cnn3ncccc23)n1 — remaining binding (binding; 1 µM): 100%
